Activity calls are given as the source filed them.
What was measured:
Mus musculus [1] = assay: Anticonvulsant activity in albino CD-1 mouse assessed as protection against subcutaneous pentylenetetrazole-induced seizure at 30 to 300 mg/kg, ip measured after 2.0 hrs; type: functional; details: for minimal effective dose: CD-1, 2 h, read-out: MED
Procedure, shortened: (§1)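 Male CD-1 mice given compound i.p. (0.5% methylcellulose suspension) at 30, 100, 300 mg/kg, four per group; pentylenetetrazole 85 mg/kg s.c. at 0.5 or 2 h. Absence of clonic convulsions (≥5 s) over 30 min observation counts as protection. Minimum active dose reported.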

Mus musculus [2] = assay: Neurotoxicity in albino CD-1 mouse assessed as motor impairment at 30 to 300 mg/kg mg/kg, ip measured after 2 hrs by rotarod test; type: toxicity, organism-based; details: in vivo
Procedure, shortened: (§2)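 Rotarod in male CD-1 mice at 0.5 and 2 h after i.p. 30, 100 or 300 mg/kg (methylcellulose suspension); motor impairment = inability to keep balance on rod turning at 10 rpm for at least 1 min. Minimum neurotoxic dose reported.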

Mus musculus [3] = assay: Anticonvulsant activity in albino CD-1 mouse assessed as protection against maximal electroshock-induced seizure at 30 to 300 mg/kg, ip measured after 2.0 hrs; type: functional; details: for minimal effective dose: CD-1, ip, read-out: MED
Procedure, shortened: (§3)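 Male CD-1 mice (16–26 g), compound suspended in 0.5% methylcellulose/water, i.p. at 30, 100, 300 mg/kg; four mice per group, each used once. Electroconvulsion by electrical stimulus 0.2 s at 50 Hz; protection scored at 0.5 and 2 h. Value is minimum dose showing activity.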

Mus musculus [4] = assay: Anticonvulsant activity in albino CD-1 mouse assessed as protection against subcutaneous pentylenetetrazole-induced seizure at 30 to 300 mg/kg, ip measured after 0.5 hrs; type: functional; details: for minimal effective dose: CD-1, 0.5 h, read-out: MED; procedure, shortened: as §1
Mus musculus [5] = assay: Anticonvulsant activity in albino CD-1 mouse assessed as protection against maximal electroshock-induced seizure at 30 to 300 mg/kg, ip measured after 0.5 hrs; type: functional; details: for minimal effective dose: CD-1, ip, read-out: MED; procedure, shortened: as §3
Mus musculus [6] = assay: Neurotoxicity in albino CD-1 mouse assessed as motor impairment at 30 to 300 mg/kg mg/kg, ip measured after 0.5 hrs by rotarod test; type: toxicity, organism-based; details: in vivo; procedure, shortened: as §2
Mus musculus [7] = assay: Anticonvulsant activity in ip dosed albino CD-1 mouse assessed as protection against subcutaneous pentylenetetrazole-induced seizure; type: functional
Procedure, shortened: (§4)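 Quantitative work at time of peak effect previously estimated in screening; groups of six mice given various i.p. doses until ≥3 points within 10–90% seizure protection (MES or scPTZ) or minimal motor impairment on rotarod (10 rpm, failure to hold ≥1 min).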

Mus musculus [8] = assay: Anticonvulsant activity in ip dosed albino CD-1 mouse assessed as protection against subcutaneous pentylenetetrazole-induced seizure measured as time to peak effect; type: functional; procedure, shortened: as §4
[9] = Neurotoxicity in ip dosed albino CD-1 mouse assessed as motor impairment by rotarod test; type: toxicity, organism-based; details: in vivo; procedure, shortened: as §4
Mus musculus [10] = assay: Anticonvulsant activity in ip dosed albino CD-1 mouse assessed as protection against maximal electroshock-induced seizure measured as time to peak effect; type: functional; procedure, shortened: as §4
[11] = Protective index, ratio of TD50 for neurotoxicity in ip dosed albino CD-1 mouse to ED50 for anticonvulsant activity in ip dosed subcutaneous pentylenetetrazole-induced seizure albino CD-1 mouse model; type: toxicity, organism-based; details: in vivo, read-out: Ratio TD50/ED50
Procedure, shortened: (§5)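 Protective index computed as TD50 (rotarod) divided by ED50 (MES or scPTZ), both from probit analysis on groups of six i.p.-dosed mice.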

Mus musculus [12] = assay: Neurotoxicity in albino CD-1 mouse assessed as mouse mortality at 300 mg/kg mg/kg, ip measured after 0.5 hrs; type: toxicity, organism-based; details: in vivo
Procedure, shortened: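 Male albino CD-1 mice (16–26 g), four per group, each used once. Compounds were suspended in 0.5% methylcellulose/water and injected i.p. at 30, 100 and 300 mg/kg. Acute motor impairment was scored by rotarod at 0.5 and 2 h: inability to stay on a rod turning at 10 rpm for at least 1 min.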

Mus musculus [13] = assay: Anticonvulsant activity in ip dosed albino CD-1 mouse assessed as protection against maximal electroshock-induced seizure; type: functional; details: CD-1, ip; procedure, shortened: as §4
Mus musculus [14] = assay: Anticonvulsant activity in ip dosed albino CD-1 mouse assessed as protection against 6 Hz current-induced seizure measured after 2.0 hrs; type: functional; details: CD-1, ip, read-out: MED
Procedure, shortened: (§6)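 6-Hz psychomotor test: corneal stimulation 32 mA, 0.2 ms monopolar rectangular pulses at 6 Hz for 3 s, mice restrained then released to observation cage. Protected if normal exploratory behaviour resumes within 10 s. Doses 30, 100, 300 mg/kg i.p.; read at 0.5 and 2 h; minimum active dose.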

Mus musculus [15] = assay: Anticonvulsant activity in ip dosed albino CD-1 mouse assessed as protection against 6 Hz current-induced seizure measured after 0.5 hrs; type: functional; details: CD-1, ip, read-out: MED; procedure, shortened: as §6
Vibrio harveyi [16] = assay: Mutagenic activity in Vibrio harveyi BB7 assessed as mutagenicity index at 40 ng/ml; type: organism-based; details: in vivo
Procedure, shortened: (§7)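 Ames TA100 liquid pre-incubation (minimal medium, 37 °C) and V. harveyi assay (BOSS medium, 30 °C); test at 40 ng/ml, triplicate. Mutagenic index = induced revertants / spontaneous revertants (DMSO control); M.I. ≥2 considered mutagenic.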

Vibrio harveyi [17] = assay: Antimutagenic activity in Vibrio harveyi BB7XM assessed as inhibition of nitroquinoline-N-oxide-induced revertant colonies; type: functional
Procedure, shortened: (§8)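 Revertants induced by 4-nitroquinoline-N-oxide (final 40 ng/ml) with versus without test compound; TA100 at 37 °C, V. harveyi strains at 30 °C in BOSS medium. Three independent repetitions; inhibition % = 100 − (R1/R2 × 100); 25–40% moderate, ≥40% strong.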

Salmonella typhimurium [18] = assay: Mutagenic activity in Salmonella typhimurium TA100 assessed as mutagenicity index at 40 ng/ml by Ames test; type: toxicity, organism-based; details: salmonella enterica subsp. enterica serovar typhimurium; procedure, shortened: as §7
Vibrio harveyi [19] = assay: Antimutagenic activity in Vibrio harveyi BB7 assessed as inhibition of nitroquinoline-N-oxide-induced revertant colonies; type: functional; procedure, shortened: as §8
Salmonella typhimurium [20] = assay: Antimutagenic activity in Salmonella typhimurium TA100 assessed as inhibition of nitroquinoline-N-oxide-induced revertant colonies by Ames test; type: functional, Salmonella enterica subsp. enterica serovar Typhimurium; procedure, shortened: as §8
Vibrio harveyi [21] = assay: Mutagenic activity in Vibrio harveyi BB7XM assessed as mutagenicity index at 40 ng/ml; type: organism-based; details: in vivo; procedure, shortened: as §7
Rattus norvegicus = species on record: Rattus norvegicus; assay: Displacement of [3H]BTX from voltage-sensitive sodium channel site2 in rat cerebral cortex at 100 uM measured after 60.0 mins by scintillation counting; type: tissue-based
[22] = Protective index, ratio of TD50 for neurotoxicity in ip dosed albino CD-1 mouse to ED50 for anticonvulsant activity in ip dosed maximal electoshock-induced seizure albino CD-1 mouse model; type: toxicity, organism-based; details: in vivo, read-out: Ratio TD50/ED50; procedure, shortened: as §5

| Structure (SMILES) | MED (Mus musculus [1]) | MTC (Mus musculus [2]) | minimal effective dose (Mus musculus [3]) [mg/kg] | MED (Mus musculus [4]) | minimal effective dose (Mus musculus [5]) [mg/kg] | MTC (Mus musculus [6]) | minimal effective dose (Mus musculus [1]) [mg/kg] | MED (Mus musculus [3]) | MED (Mus musculus [5]) | minimal effective dose (Mus musculus [4]) [mg/kg] | Time (Mus musculus [8]) [h] | TD50 [9] [mg/kg] | Time (Mus musculus [10]) [h] | also measured |
| --- | --- | --- | --- | --- | --- | --- | --- | --- | --- | --- | --- | --- | --- | --- |
| Cc1cccc(N2CCN(C(=O)CN3C(=O)CC(C)(c4ccccc4)C3=O)CC2)c1 (configuration not stated) | inactive | 300 mg/kg | 300 | inactive | 100 | 300 mg/kg |  |  |  |  |  |  |  |  |
| CC1(c2ccccc2)CC(=O)N(CC(=O)N2CCN(c3ncccn3)CC2)C1=O (configuration not stated) |  | Non-toxic |  | inactive |  | Non-toxic | 100 | inactive | inactive |  |  |  |  |  |
| COc1cccc(N2CCN(C(=O)CN3C(=O)CC(C)(c4ccccc4)C3=O)CC2)c1 (configuration not stated) | inactive | Non-toxic |  |  |  | Non-toxic |  | inactive | inactive | 100 |  |  |  |  |
| CC1(c2ccccc2)CC(=O)N(CC(=O)N2CCN(Cc3ccccc3)CC2)C1=O (configuration not stated) |  | 300 mg/kg |  |  |  | 300 mg/kg | 300 | inactive | inactive | 100 | 0.5 | 205 | 0.5 | ED50 (Mus musculus [7]): 96.5 mg/kg; selectivity ratio [11]: 2.12 |
| CC1(c2ccccc2)CC(=O)N(CC(=O)N2CCN(C3CCCCC3)CC2)C1=O (configuration not stated) | inactive | Non-toxic |  | inactive |  | 300 mg/kg |  | inactive | inactive |  |  |  |  | Activity (Mus musculus [12]): Toxic |
| CC1(c2ccccc2)CC(=O)N(CC(=O)N2CCN(c3ccc(Cl)cc3)CC2)C1=O (configuration not stated) |  | Non-toxic |  |  |  | Non-toxic | 300 | inactive | inactive | 300 |  |  |  |  |
| CCC1(C)CC(=O)NC1=O (configuration not stated) [ETHOSUXIMIDE] |  | Non-toxic |  |  |  | Non-toxic | 300 | inactive | inactive | 100 | 0.25 |  | 0.25 | ED50 (Mus musculus [13]): > 500 mg/kg |
| CC1(c2ccccc2)CC(=O)N(CC(=O)N2CCOCC2)C1=O (configuration not stated) |  | Non-toxic | 300 |  | 300 | Non-toxic | 300 |  |  | 300 |  |  |  | minimal effective dose (Mus musculus [14]): 100 mg/kg; minimal effective dose (Mus musculus [15]): 100 mg/kg |
| CC1(c2ccccc2)CC(=O)N(CC(=O)N2CCN(c3ccc(Cl)c(Cl)c3)CC2)C1=O (configuration not stated) | inactive | Non-toxic | 300 | inactive |  | Non-toxic |  |  | inactive |  |  |  |  | Activity_index (Vibrio harveyi [16]): 1.2; inhibition (INH) (Vibrio harveyi [17]): 63%; Activity_index (Salmonella typhimurium [18]): 0.3; inhibition (INH) (Vibrio harveyi [19]): 47%; inhibition (INH) (Salmonella typhimurium [20]): 36%; Activity_index (Vibrio harveyi [21]): 0.7 |
| CC1(c2ccccc2)CC(=O)N(CC(=O)N2CCN(c3ccccc3Cl)CC2)C1=O (configuration not stated) |  | Non-toxic |  | inactive |  | Non-toxic | 100 | inactive | inactive |  | 2 | > 500 | 2 | ED50 (Mus musculus [7]): 120 mg/kg; selectivity ratio [11]: > 4.16 |
| CC1(c2ccccc2)CC(=O)N(CC(=O)N2CCN(c3ccccc3)CC2)C1=O (configuration not stated) |  | Non-toxic |  |  | 300 | Non-toxic | 300 | inactive |  | 100 | 0.5 | > 500 | 0.5 | ED50 (Mus musculus [7]): 40.9 mg/kg; inhibition (Rattus norvegicus): 34.2%; selectivity ratio [11]: > 12.2 |
| O=C1NC(=O)C(c2ccccc2)(c2ccccc2)N1 [PHENYTOIN] | inactive | 100 mg/kg | 30 | inactive | 30 | 100 mg/kg |  |  |  |  | 1 | 59.9 | 1 | ED50 (Mus musculus [7]): > 500 mg/kg; ED50 (Mus musculus [13]): 6.65 mg/kg; selectivity ratio [22]: 5.56 |
| Cc1ccccc1N1CCN(C(=O)CN2C(=O)CC(C)(c3ccccc3)C2=O)CC1 (configuration not stated) | inactive | Non-toxic |  | inactive |  | Non-toxic |  | inactive | inactive |  |  |  |  |  |
| CCCC(CCC)C(=O)O [VALPROIC ACID] | inactive | Non-toxic |  |  | 300 | Non-toxic |  | inactive |  | 300 | 0.5 |  | 0.5 |  |
| CC1(c2ccccc2)CC(=O)N(CC(=O)N2CCN(c3cccc(Cl)c3)CC2)C1=O (configuration not stated) | inactive | Non-toxic | 300 | inactive | 300 | Non-toxic |  |  |  |  | 2 | > 500 | 2 | ED50 (Mus musculus [13]): 215 mg/kg; selectivity ratio [22]: > 2.32 |
| CC1(c2ccccc2)CC(=O)N(CC(=O)N2CCC(Cc3ccccc3)CC2)C1=O (configuration not stated) | inactive | Non-toxic | 300 |  |  | Non-toxic |  |  | inactive | 100 | 0.5 | > 500 | 0.5 | Activity_index (Vibrio harveyi [16]): 1.5; inhibition (INH) (Vibrio harveyi [17]): 26%; Activity_index (Salmonella typhimurium [18]): 0.5; ED50 (Mus musculus [7]): 60 mg/kg; inhibition (INH) (Vibrio harveyi [19]): 22%; inhibition (INH) (Salmonella typhimurium [20]): 5%; Activity_index (Vibrio harveyi [21]): 1.6; selectivity ratio [11]: > 8.33 |
| CC1(c2ccccc2)CC(=O)N(CC(=O)N2CCN(c3cccc(Cl)c3Cl)CC2)C1=O (configuration not stated) | inactive | Non-toxic |  |  |  | Non-toxic |  | inactive | inactive | 300 |  |  |  |  |
| CC1(c2ccccc2)CC(=O)N(CC(=O)N2CCN(c3cccc(C(F)(F)F)c3)CC2)C1=O (configuration not stated) | inactive | Non-toxic | 300 | inactive | 300 | Non-toxic |  |  |  |  |  |  |  | minimal effective dose (Mus musculus [14]): 300 mg/kg; minimal effective dose (Mus musculus [15]): 300 mg/kg |

Reference: ChEMBL document CHEMBL3616366, “Design, synthesis and biological activity of new amides derived from 3-methyl-3-phenyl-2,5-dioxo-pyrrolidin-1-yl-acetic acid” (Eur J Med Chem, 2015)
